Hits are enriched below; roughly 2.6% of the tested compounds scored in any of these assays.
DENV2 CPE = inhibitors of DENV2 cytopathic effect, primary screen, cell-based, plate reader, single concentration | hit rate 1.7% among 350,000 | CPE inhibition, % at 9.99 µM | DENV2-infected cells, cytopathic effect rescue | AID 651640, 2012; in the data active means CPE inhibition above about 20%, passing the limit was not always enough; inconclusive means no clear call, values can overlap the other calls; tested in BHK-21 cells
ERAP1 HTS inh = human ERAP1 aminopeptidase inhibitors, primary screen, biochemical, single point, plate reader; hit rate 0.15% among 340,000; recombinant ERAP1, Leu-AMC fluorescence, 60 min; inhibition, % at 10.7 µM; Endoplasmic reticulum aminopeptidase 1 (Homo sapiens), Q9NZ08;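 active means mean replicate inhibition of at least 30%, or all replicates individually reaching that 30% level; inactive means mean below 30% and not every replicate reaching it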
F508del corr = F508del CFTR correction, initial screen, CFBE line, single point. hit rate 0.36% among 350,000. activity (quench increase), % at 7.58 µM. CFBE cells, YFP halide quenching; stimulated with forskolin plus potentiator P3; % fluorescence drop versus neutral controls. AID 720511, 2013;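 active means mean added fluorescence quench of at least 8% versus neutral control, with both replicates also reaching 8%; inconclusive means only one of the mean or replicate conditions met; inactive means mean below 8% and not both replicates reaching 8%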;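 further: cells transiently co-express mutant CFTR-F508del with the halide-sensitive YFP; corrector assay measuring rescue of mutant channel to the surface after 24 h compound exposure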
E-selectin induc = E-selectin induction in HUVECs, primary screen, imaging, HUVEC, immunofluorescence imaging, single point; P16581; normalized: neutral wells 0, TNF-alpha wells 100; activation, % at 7.58 µM; hit rate 0.37% among 260,000;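 active means mean E-selectin-positive cell signal at least 10% of the positive control, reached in at least 60% of replicates, without over 20% cell loss; inconclusive means no rule given, readout overlaps actives, possibly toxicity-flagged; inactive means the rest, including those meeting only one limit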
Target sequence (P16581 whole entry, looked up): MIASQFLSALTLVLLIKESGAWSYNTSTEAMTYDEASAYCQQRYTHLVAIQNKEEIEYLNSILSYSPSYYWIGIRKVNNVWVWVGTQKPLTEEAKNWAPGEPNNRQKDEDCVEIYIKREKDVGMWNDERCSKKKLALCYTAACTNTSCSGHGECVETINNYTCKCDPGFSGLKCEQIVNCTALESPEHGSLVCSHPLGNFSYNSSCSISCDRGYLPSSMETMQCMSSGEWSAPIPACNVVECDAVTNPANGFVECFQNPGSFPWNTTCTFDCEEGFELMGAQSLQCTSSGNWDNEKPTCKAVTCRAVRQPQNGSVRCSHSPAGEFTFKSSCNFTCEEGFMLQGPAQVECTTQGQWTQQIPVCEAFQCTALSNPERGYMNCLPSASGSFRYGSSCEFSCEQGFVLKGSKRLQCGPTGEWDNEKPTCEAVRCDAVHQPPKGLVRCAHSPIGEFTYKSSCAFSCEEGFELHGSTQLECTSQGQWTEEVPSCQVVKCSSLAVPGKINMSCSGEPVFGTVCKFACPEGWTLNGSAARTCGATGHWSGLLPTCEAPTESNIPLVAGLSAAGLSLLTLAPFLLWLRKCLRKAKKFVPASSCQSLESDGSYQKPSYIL
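Assay system: HUVEC, human umbilical vein endothelial cells / Amount: 3,000 HUVEC/well / Controls: TNF-alpha positive control, DMSO neutral control / Compound dosing: single concentration / Medium: EGM-2 over gelatin coat / Evaluation: percent E-selectin-positive cells / Signal: immunofluorescence imaging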
INS-1E GSIS act = GLuc luminescence reporter in INS-1E cells, primary screen for activators of glucose-dependent secretion of insulin | INS-1E GLuc reporter insulin secretion, 2-3 h | activation, % at 16.6 µM | hit rate 0.61% among 370,000;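 active means lowest replicate activation of at least 40%, so every replicate reaches that level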
miR-122 sensor = miR-122 Renilla sensor signal increase in Huh7, primary screen, miR-122 inhibitor project, cell-based, single point, plate reader. Huh7 miR-122 Renilla luciferase sensor, 48 h; neutral wells = 0, positive control = 100. activation (reporter increase), % at 12.5 µM. hit rate 0.3% among 340,000. AID 602342, 2012;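 active means mean replicate activation score at least 90 and every replicate individually at or above 90; inconclusive means only one of the two criteria met; inactive means neither criterion met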;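 further: higher luciferase means less miR-122 activity so hits act as miR-122 inhibitors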
Of the large screens only hits and unclear results are named; the others gave an inactive call.

CO[C@@H]1CN(C)C(=O)c2cc(NS(=O)(=O)CC(F)(F)F)ccc2OC[C@@H](C)N(Cc2ccccn2)C[C@@H]1C	none (no result: miR-122 sensor)
O=C1C=CCC(/C=C/c2ccccc2)O1 (stereo unspecified)	F508del corr 15 (no result: DENV2 CPE, INS-1E GSIS act, miR-122 sensor)
Cc1noc(C)c1NC(=O)Nc1ccc2c(c1)C(=O)N([C@H](C)CO)C[C@H](C)[C@@H](CN(C)C(=O)Nc1ccc(F)cc1)OCCCC[C@H](C)O2	none
C[C@@H]1CN([C@@H](C)CO)C(=O)c2cc(-c3ccccc3F)cnc2O[C@@H]1CN(C)Cc1ccccc1	none
O=C(CCC(=O)N1CCCCC1)Nc1ccc(Cl)c(Cl)c1	none
Nn1c(SCCOc2ccc(Cl)cc2)nnc1-c1cccnc1	ERAP1 HTS inh 47.1 (no result: INS-1E GSIS act, miR-122 sensor)
CNC[C@@H]1OCCCC[C@@H](C)Oc2ccc(N(C)C)cc2C(=O)N([C@@H](C)CO)C[C@H]1C	none (no result: DENV2 CPE, miR-122 sensor)
Cc1ccc(N(CC(=O)NC2CCCCC2C)S(=O)(=O)c2c(C)noc2C)cc1 (stereo unspecified)	none (no result: E-selectin induc)
C[C@H]1CCCCO[C@@H](CN(C)Cc2ccc(C(=O)Nc3ccccc3N)cc2)[C@@H](C)CN([C@@H](C)CO)C(=O)c2cc(N(C)C)ccc2O1	none (no result: DENV2 CPE, ERAP1 HTS inh, F508del corr, E-selectin induc, miR-122 sensor)
C[C@H](CO)N1C[C@H](C)[C@@H](CN(C)Cc2ccc(C(=O)O)cc2)Oc2c(NC(=O)Cc3ccccc3)cccc2C1=O	DENV2 CPE 53
COc1cccc([C@@H]2CC=C(C(=O)O)[C@H](c3ccccc3F)N2S(=O)(=O)c2ccc(C)cc2)c1	DENV2 CPE 21.5 (no result: E-selectin induc, INS-1E GSIS act, miR-122 sensor)
C[C@@H]1CN([C@@H](C)CO)C(=O)c2cc(-c3cccnc3)cnc2O[C@@H]1CN(C)C(=O)C1CCOCC1	none
C[C@@H]1CN([C@H](C)CO)C(=O)c2cc(NC(=O)Nc3ccccc3)ccc2O[C@@H](C)CCCCO[C@H]1CN(C)C(=O)c1ccccc1	DENV2 CPE inconclusive (no result: E-selectin induc)
COc1ccc(C2=CC(=O)CC(c3ccc(OC)cc3)C2)cc1 (stereo unspecified)	none
Cc1ccc(C(CC(=O)O)NC(=O)c2ccc(S(=O)(=O)N3CC(C)OC(C)C3)cc2)cc1 (stereo unspecified)	INS-1E GSIS act 58.4
O=C(C[C@@H]1CC[C@@H](NC(=O)c2ccncc2)[C@@H](CO)O1)Nc1ccccc1	none (no result: miR-122 sensor)
COc1ccc(S(=O)(=O)N2CCC(C(=O)NCCC(=O)NCc3cccnc3)CC2)cc1	DENV2 CPE 75
O=C(N[C@@H]1C=C[C@H](CC(=O)N2CCc3ccccc3C2)O[C@H]1CO)C1CCOCC1	none (no result: miR-122 sensor)
C[C@H]1CN([C@@H](C)CO)C(=O)c2cccc(NS(=O)(=O)c3ccc(Cl)cc3)c2O[C@@H]1CN(C)Cc1ccc(C(=O)Nc2ccccc2N)cc1	DENV2 CPE 21 (no result: miR-122 sensor)
Cc1ccc(Cn2cc(CN3CC(N(C)C)CS3(=O)=O)nn2)cc1 (stereo unspecified)	DENV2 CPE 23 (no result: miR-122 sensor)
CN(Cc1ccccc1)c1nc2c(c(=O)[nH]c(=O)n2C)n1Cc1ccccc1	INS-1E GSIS act 70 (no result: DENV2 CPE, F508del corr, E-selectin induc)
CC[n+]1c(/C=C2\Sc3ccccc3N2C)ccc2cccc(C)c21	F508del corr 18 (no result: ERAP1 HTS inh, miR-122 sensor)
O=C(Cc1ccccc1)N[C@H]1C=C[C@@H](CC(=O)N2CCOCC2)O[C@H]1CO	DENV2 CPE 53 (no result: miR-122 sensor)
CN(C)S(=O)(=O)n1cc(/C=C(\NC(=O)c2ccccc2)C(=O)NCCCn2ccnc2)c2ccccc21	none (no result: E-selectin induc)
CCCCc1c(C)c(C#N)c2nc3ccccc3n2c1NCCN(C)C	none (no result: miR-122 sensor)
COc1ccc(NC(=O)N[C@@H]2CC[C@H](CCn3cc(-c4ccc(F)cc4)nn3)O[C@@H]2CO)cc1	none (no result: miR-122 sensor)
O=C(CN1CCN(S(=O)(=O)N2CCOCC2)CC1)Nc1ccc(Cl)c(Cl)c1	ERAP1 HTS inh 122.4 (no result: miR-122 sensor)
Oc1cccc(Oc2ncc(C(F)(F)F)cc2Cl)c1	E-selectin induc 131.6 (no result: miR-122 sensor)
C[C@H](CO)N1C[C@H](C)[C@H](CN(C)CC2CC2)Oc2ccc(NS(=O)(=O)c3cn(C)cn3)cc2C1=O	none
CCCNC(=O)N1CC2(CCN(S(=O)(=O)CC)CC2)c2c([nH]c3cc(OC)ccc23)[C@H]1CO	none (no result: miR-122 sensor)
CO[C@@H]1CN(C)C(=O)c2ccc(NS(=O)(=O)c3ccccc3F)cc2OC[C@H](C)NC[C@H]1C	none (no result: miR-122 sensor)
COc1ccnc(N2CCN(c3cccc(C(F)(F)F)c3)CC2)c1C#N	INS-1E GSIS act 73 (no result: DENV2 CPE, ERAP1 HTS inh, F508del corr, E-selectin induc, miR-122 sensor)
CC(C)C#Cc1ccc([C@H]2[C@H](C#N)N(C(=O)C3CCC3)[C@H]2CO)cc1	DENV2 CPE 57 (no result: miR-122 sensor)

Source: PubChem
